Laboratory results published in ChEMBL document CHEMBL3351734 (Bioorg Med Chem Lett, 2014).
≈ marks a conversion by molar mass, not a printed value. Calls of active or inactive are those of the source. The calls are words filed in the database; no cut-off is given here. Residues, ends and D or L forms follow the SMILES beside them. *: point of attachment. Boc = CC(C)(C)OC(=O)*; NHBn = c1ccc(CN*)cc1

Tests used:
Cryptococcus neoformans [1] = test: Antimicrobial activity against Cryptococcus neoformans ATCC 90113 assessed as complete killing after 70 to 74 hrs by CLSI method; assay type: functional
Cryptococcus neoformans [2] = test: Antimicrobial activity against Cryptococcus neoformans ATCC 90113 assessed as detectable growth after 70 to 74 hrs by CLSI method; assay type: functional
SK-MEL = test: Cytotoxicity against human SK-MEL cells after 48 hrs by neutral red assay; assay type: cell-based
Method in brief: (§1)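 Cells were exposed to peptides up to a highest tested concentration of 10 μg/mL, using a previously reported cytotoxicity protocol.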

Cryptococcus neoformans [3] = test: Antimicrobial activity against Cryptococcus neoformans ATCC 90113 assessed as growth inhibition after 70 to 74 hrs by CLSI method; assay type: functional, organism-based
[4] = system: Mycobacterium intracellulare; test: Antimicrobial activity against Mycobacterium intracellulare ATCC 23068 after 70 to 74 hrs by Alamar Blue method; assay type: functional, organism-based
Vero = test: Cytotoxicity against African green monkey Vero cells after 48 hrs by neutral red assay; assay type: cell-based; conditions: chlorocebus sabaeus; method in brief: as §1
BT-549 = test: Cytotoxicity against human BT549 cells after 48 hrs by neutral red assay; assay type: cell-based; conditions: bt-549, 48 h; method in brief: as §1
[5] = Cytotoxicity against human SKOV3 cells after 48 hrs by neutral red assay; assay type: cell-based; conditions: sk-ov-3, 48 h; method in brief: as §1
KB = test: Cytotoxicity against human KB cells after 48 hrs by neutral red assay; assay type: cell-based; method in brief: as §1
[6] = Cytotoxicity against pig LLC-PK cells after 48 hrs by neutral red assay; assay type: cell-based, Sus scrofa; method in brief: as §1
Staphylococcus aureus [7] = test: Antibacterial activity against Staphylococcus aureus ATCC 29213 assessed as absence of detectable growth; assay type: functional
Method in brief: (§2)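 Antibacterial susceptibility determined by the CLSI (formerly NCCLS) protocol. MIC is the lowest test concentration (μg/mL) allowing no detectable growth. MBC is the lowest test concentration killing 100% of the organism.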

Staphylococcus aureus [8] = test: Antibacterial activity against Staphylococcus aureus ATCC 29213 assessed as 100% killing; assay type: functional; method in brief: as §2
Staphylococcus aureus [9] = test: Antibacterial activity against methicillin-resistant Staphylococcus aureus ATCC 33591 assessed as 100% killing; assay type: functional
Method in brief: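 Testing followed the CLSI (formerly NCCLS) susceptibility protocol. MBC was taken as the lowest test concentration in μg/mL that kills 100% of the organism.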

Staphylococcus aureus [10] = test: Antibacterial activity against methicillin-resistant Staphylococcus aureus ATCC 33591 assessed as absence of detectable growth; assay type: functional
Method in brief: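 MIC was determined by the CLSI (formerly NCCLS) protocol. It was taken as the lowest test concentration in μg/mL allowing no detectable growth.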

Q: Which MFC (Cryptococcus neoformans [1]) does the source give for N[C@@H](Cc1cnc(C2CCCC2)[nH]1)C(=O)N[C@@H](Cc1c[nH]c2ccccc12)C(=O)N[C@@H](Cc1cnc(C2CCCC2)[nH]1)C(=O)NCc1ccccc1 here?
A: inactive

Q: And the MIC (Cryptococcus neoformans [2])?
A: inactive

Q: What about the Activity (SK-MEL) of the same compound?
A: > 10 µg/mL

Q: And the IC50 (Cryptococcus neoformans [3])?
A: Not Active

Q: And the inhibition [4]?
A: inactive

Q: What about the Activity (Vero) of the same compound?
A: > 10 µg/mL

Q: What about the Activity (BT-549) of the same compound?
A: > 10 µg/mL

Q: What about the Activity [5] of the same compound?
A: > 10 µg/mL

Q: What about the Activity (KB) of the same compound?
A: > 10 µg/mL

Q: What about the Activity [6] of the same compound?
A: > 10 µg/mL

Q: Which results are given for CC(C)(C)OC(=O)N[C@@H](Cc1cnc(C2CCCC2)[nH]1)C(=O)N[C@@H](Cc1c[nH]c2ccccc12)C(=O)N[C@@H](Cc1cnc(C2CCCC2)[nH]1)C(=O)NCc1ccccc1?
A: MFC (Cryptococcus neoformans [1]): inactive; MIC (Cryptococcus neoformans [2]): inactive; Activity (SK-MEL): > 10 µg/mL; inhibition [4]: inactive; Activity (Vero): > 10 µg/mL; Activity (BT-549): > 10 µg/mL; Activity [5]: > 10 µg/mL; Activity (KB): > 10 µg/mL; Activity [6]: > 10 µg/mL

Q: With C[C@@H]1[C@H](O)[C@@H](C)/C=C/C=C/C=C/C=C/C=C/C=C/C=C/[C@H](O[C@@H]2O[C@H](C)[C@@H](O)[C@H](N)[C@@H]2O)C[C@@H]2O[C@](O)(C[C@@H](O)C[C@@H](O)[C@H](O)CC[C@@H](O)C[C@@H](O)CC(=O)O[C@H]1C)C[C@H](O)[C@H]2C(=O)O [AMPHOTERICIN B] as the compound, how does the MFC (Cryptococcus neoformans [1]) read?
A: 1.25 µg/mL (≈ 1.35 µM)

Q: And the Activity (SK-MEL)?
A: > 10 µg/mL

Q: What about the inhibition [4] of the same compound?
A: inactive

Q: What about the Activity (Vero) of the same compound?
A: > 10 µg/mL

Q: And the Activity (BT-549)?
A: > 10 µg/mL

Q: And the Activity [5]?
A: > 10 µg/mL

Q: What about the Activity (KB) of the same compound?
A: > 10 µg/mL

Q: And the Activity [6]?
A: > 10 µg/mL

Q: Which MIC (Cryptococcus neoformans [2]) does the source give for N[C@@H](Cc1cnc(C2CCCCC2)[nH]1)C(=O)N[C@@H](Cc1c[nH]c2ccccc12)C(=O)N[C@@H](Cc1cnc(C2CCCCC2)[nH]1)C(=O)NCc1ccccc1 here?
A: 1.25 µg/mL (≈ 1.71 µM)

Q: What about the Activity (SK-MEL) of the same compound?
A: > 10 µg/mL

Q: What about the inhibition [4] of the same compound?
A: inactive

Q: What about the Activity (Vero) of the same compound?
A: > 10 µg/mL

Q: What about the Activity (BT-549) of the same compound?
A: > 10 µg/mL

Q: And the Activity [5]?
A: > 10 µg/mL

Q: What about the Activity (KB) of the same compound?
A: > 10 µg/mL

Q: And the Activity [6]?
A: > 10 µg/mL

Q: With CC(C)(C)OC(=O)N[C@@H](Cc1cnc(C23CC4CC(CC(C4)C2)C3)[nH]1)C(=O)N[C@@H](Cc1c[nH]c2ccccc12)C(=O)N[C@@H](Cc1cnc(C23CC4CC(CC(C4)C2)C3)[nH]1)C(=O)NCc1ccccc1 as the compound, how does the MIC (Staphylococcus aureus [7]) read?
A: 20 µg/mL (≈ 21.4 µM)

Q: What about the Activity (SK-MEL) of the same compound?
A: > 10 µg/mL

Q: What about the MBC (Staphylococcus aureus [8]) of the same compound?
A: 20 µg/mL (≈ 21.4 µM)

Q: And the inhibition [4]?
A: inactive

Q: What about the Activity (Vero) of the same compound?
A: > 10 µg/mL

Q: And the Activity (BT-549)?
A: > 10 µg/mL

Q: What about the Activity [5] of the same compound?
A: > 10 µg/mL

Q: What about the Activity (KB) of the same compound?
A: > 10 µg/mL

Q: And the MBC (Staphylococcus aureus [9])?
A: 20 µg/mL (≈ 21.4 µM)

Q: What about the Activity [6] of the same compound?
A: > 10 µg/mL

Q: Which results are given for CC(C)(C)OC(=O)N[C@@H](Cc1cnc[nH]1)C(=O)N[C@@H](Cc1c[nH]c2ccccc12)C(=O)N[C@@H](Cc1cnc[nH]1)C(=O)NCc1ccccc1 (Boc-His-Trp-His-NHBn)?
A: MFC (Cryptococcus neoformans [1]): 1.25 µg/mL (≈ 1.87 µM); Activity (SK-MEL): > 10 µg/mL; inhibition [4]: inactive; Activity (Vero): > 10 µg/mL; Activity (BT-549): > 10 µg/mL; Activity [5]: > 10 µg/mL; Activity (KB): > 10 µg/mL; Activity [6]: > 10 µg/mL

Q: Which inhibition [4] does the source give for O=C(O)c1cn(C2CC2)c2cc(N3CCNCC3)c(F)cc2c1=O [CIPROFLOXACIN] here?
A: inactive

Q: What does the source list for N[C@@H](Cc1cnc[nH]1)C(=O)N[C@@H](Cc1c[nH]c2ccccc12)C(=O)N[C@@H](Cc1cnc[nH]1)C(=O)NCc1ccccc1 (H-His-Trp-His-NHBn)?
A: MFC (Cryptococcus neoformans [1]): 10 µg/mL (≈ 17.6 µM); Activity (SK-MEL): > 10 µg/mL; inhibition [4]: inactive; Activity (Vero): > 10 µg/mL; Activity (BT-549): > 10 µg/mL; Activity [5]: > 10 µg/mL; Activity (KB): > 10 µg/mL; Activity [6]: > 10 µg/mL

Q: For CC(C)(C)c1ncc(C[C@H](NC(=O)[C@H](Cc2c[nH]c3ccccc23)NC(=O)[C@@H](N)Cc2cnc(C(C)(C)C)[nH]2)C(=O)NCc2ccccc2)[nH]1, which MFC (Cryptococcus neoformans [1]) is on record?
A: 20 µg/mL (≈ 29.4 µM)

Q: What about the Activity (SK-MEL) of the same compound?
A: > 10 µg/mL

Q: What about the inhibition [4] of the same compound?
A: inactive

Q: What about the Activity (Vero) of the same compound?
A: > 10 µg/mL

Q: And the Activity (BT-549)?
A: > 10 µg/mL

Q: What about the Activity [5] of the same compound?
A: > 10 µg/mL

Q: What about the Activity (KB) of the same compound?
A: > 10 µg/mL

Q: And the Activity [6]?
A: > 10 µg/mL

Q: Which MIC (Staphylococcus aureus [7]) does the source give for N[C@@H](Cc1cnc(C23CC4CC(CC(C4)C2)C3)[nH]1)C(=O)N[C@@H](Cc1c[nH]c2ccccc12)C(=O)N[C@@H](Cc1cnc(C23CC4CC(CC(C4)C2)C3)[nH]1)C(=O)NCc1ccccc1 here?
A: 5 µg/mL (≈ 5.98 µM)

Q: What about the MIC (Cryptococcus neoformans [2]) of the same compound?
A: 0.63 µg/mL (≈ 0.754 µM)

Q: And the Activity (SK-MEL)?
A: > 10 µg/mL

Q: What about the MIC (Staphylococcus aureus [10]) of the same compound?
A: 10 µg/mL (≈ 12 µM)

Q: What about the inhibition [4] of the same compound?
A: inactive

Q: And the Activity (Vero)?
A: > 10 µg/mL

Q: And the Activity (BT-549)?
A: > 10 µg/mL

Q: What about the Activity [5] of the same compound?
A: > 10 µg/mL

Q: What about the Activity (KB) of the same compound?
A: > 10 µg/mL

Q: And the Activity [6]?
A: > 10 µg/mL

Q: Which MFC (Cryptococcus neoformans [1]) does the source give for CC(C)c1ncc(C[C@H](NC(=O)OC(C)(C)C)C(=O)N[C@@H](Cc2c[nH]c3ccccc23)C(=O)N[C@@H](Cc2cnc(C(C)C)[nH]2)C(=O)NCc2ccccc2)[nH]1 here?
A: inactive

Q: What about the MIC (Cryptococcus neoformans [2]) of the same compound?
A: inactive

Q: What about the Activity (SK-MEL) of the same compound?
A: > 10 µg/mL

Q: And the IC50 (Cryptococcus neoformans [3])?
A: Not Active

Q: What about the inhibition [4] of the same compound?
A: inactive

Q: And the Activity (Vero)?
A: > 10 µg/mL

Q: And the Activity (BT-549)?
A: > 10 µg/mL

Q: What about the Activity [5] of the same compound?
A: > 10 µg/mL

Q: And the Activity (KB)?
A: > 10 µg/mL

Q: What about the Activity [6] of the same compound?
A: > 10 µg/mL

Q: For CC(C)(C)OC(=O)N[C@@H](Cc1cnc(C2CCCCC2)[nH]1)C(=O)N[C@@H](Cc1c[nH]c2ccccc12)C(=O)N[C@@H](Cc1cnc(C2CCCCC2)[nH]1)C(=O)NCc1ccccc1, which MFC (Cryptococcus neoformans [1]) is on record?
A: inactive

Q: And the MIC (Cryptococcus neoformans [2])?
A: inactive

Q: What about the Activity (SK-MEL) of the same compound?
A: > 10 µg/mL

Q: What about the IC50 (Cryptococcus neoformans [3]) of the same compound?
A: Not Active

Q: What about the inhibition [4] of the same compound?
A: inactive

Q: What about the Activity (Vero) of the same compound?
A: > 10 µg/mL

Q: What about the Activity (BT-549) of the same compound?
A: > 10 µg/mL

Q: What about the Activity [5] of the same compound?
A: > 10 µg/mL

Q: And the Activity (KB)?
A: > 10 µg/mL

Q: And the Activity [6]?
A: > 10 µg/mL

Q: What does the source list for CC(C)(C)OC(=O)N[C@@H](Cc1cnc(C(C)(C)C)[nH]1)C(=O)N[C@@H](Cc1c[nH]c2ccccc12)C(=O)N[C@@H](Cc1cnc(C(C)(C)C)[nH]1)C(=O)NCc1ccccc1?
A: MFC (Cryptococcus neoformans [1]): inactive; MIC (Cryptococcus neoformans [2]): inactive; Activity (SK-MEL): > 10 µg/mL; IC50 (Cryptococcus neoformans [3]): Not Active; inhibition [4]: inactive; Activity (Vero): > 10 µg/mL; Activity (BT-549): > 10 µg/mL; Activity [5]: > 10 µg/mL; Activity (KB): > 10 µg/mL; Activity [6]: > 10 µg/mL

Q: With CC(C)c1ncc(C[C@H](NC(=O)[C@H](Cc2c[nH]c3ccccc23)NC(=O)[C@@H](N)Cc2cnc(C(C)C)[nH]2)C(=O)NCc2ccccc2)[nH]1 as the compound, how does the MIC (Cryptococcus neoformans [2]) read?
A: 20 µg/mL (≈ 30.7 µM)

Q: What about the Activity (SK-MEL) of the same compound?
A: > 10 µg/mL

Q: And the inhibition [4]?
A: inactive

Q: And the Activity (Vero)?
A: > 10 µg/mL

Q: And the Activity (BT-549)?
A: > 10 µg/mL

Q: And the Activity [5]?
A: > 10 µg/mL

Q: What about the Activity (KB) of the same compound?
A: > 10 µg/mL

Q: And the Activity [6]?
A: > 10 µg/mL
